Measured values: ChEMBL document CHEMBL4814057, “4-4-(Anilinomethyl)-3-[4-(trifluoromethyl)phenyl]-1H-pyrazol-1-ylbenzoic acid derivatives as potent anti-gram-positive bacterial agents” (Eur J Med Chem, 2021)
Converted amounts (≈) assume the structure as drawn. The source made the active and inactive calls. The calls are words filed in the database; no cut-off is given here.

How the values were obtained:
[1] = Toxicity in CD1 mouse assessed as effect on pancreatic amylase level at 50 mg/kg, ip administered as single dose measured after 24 hrs; assay type: organism-based; details: in vivo
How it was run: (§1)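 Male CD-1 mice, 8 weeks, 32–37 g, n = 10 per dose. Single IP injection at 5, 20 or 50 mg/kg in 0.9% saline, filter-sterilized; saline vehicle group. Blood taken by cardiac puncture 24 h later. 14 plasma markers measured on a chemistry panel, reported as mean ± SE. Toxicity judged by significance versus controls, normal ranges, dose-dependence and consistency across organ markers.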

Enterococcus faecium [2] = assay: Antimicrobial activity against vancomycin-resistant Enterococcus faecium clinical isolate 1100440 by CLSI-based broth microdilution assay; assay type: functional
Bacillus subtilis = assay: Antimicrobial activity against Bacillus subtilis ATCC 6623 assessed as bacterial growth inhibitions by CLSI protocol based microdilution method; assay type: functional
How it was run: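 Broth microdilution starting at 50 µg/ml with 2-fold serial dilutions; run in triplicate.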

[3] = Toxicity in CD1 mouse assessed as effect on phosphorus level at 50 mg/kg, ip administered as single dose measured after 24 hrs; assay type: organism-based; details: in vivo; how it was run: as §1
Staphylococcus aureus [4] = assay: Antimicrobial activity against methicillin-sensitive Staphylococcus aureus ATCC 29213 by CLSI-based broth microdilution assay; assay type: functional
Enterococcus faecalis [5] = assay: Antibiofilm activity against Enterococcus faecalis ATCC 29212 assessed as inhibition of biofilm formation at 2 times MIC after 24 hrs by crystal violet staining based assay relative to control; assay type: functional; design: scale not given: the % may be the effect or the level left
How it was run: (§2)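 Overnight culture brought to 0.5 McFarland in PBS, diluted 1:100 in CAMHB with 1% glucose. Inhibition: cells plus compound (in DMSO) at 2x, 1x, 0.5xMIC, 24 h at 35 °C, triplicate. Destruction: 24 h biofilm grown without drug, washed, fresh medium with compound, further 24 h. Then washed, dried, 0.1% crystal violet, solubilized in 33% acetic acid, OD 620 nm. Controls are DMSO-only and broth-only wells.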

[6] = Selectivity index, ratio of IC50 for cytotoxicity against human HEK-293T cells to MIC of antimicrobial activity against methicillin-susceptible Staphylococcus aureus ATCC 25923; assay type: toxicity, cell-based; details: read-out: Selectivity Index
Staphylococcus aureus [7] = assay: Antimicrobial activity against Staphylococcus aureus ATCC 29213 assessed as inhibition of cell wall synthesis at 2 times MIC measured by liquid scintillation counter; assay type: functional
How it was run: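 Early-exponential cells resuspended in M9 minimal medium, drug (40x stock) in triplicate, 30 min pre-incubation at 37 °C. [14C]N-acetylglucosamine 0.4 µCi/reaction for 45 min at 37 °C. Stopped with 8% SDS, heated 95 °C 30 min, spotted on nitrocellulose, washed with 0.1% SDS, then scintillation counted.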

[8] = Toxicity in CD1 mouse assessed as effect on creatine level at 50 mg/kg, ip administered as single dose measured after 24 hrs; assay type: organism-based; details: in vivo; how it was run: as §1
[9] = Toxicity in CD1 mouse assessed as effect on total bilirubin level at 50 mg/kg, ip administered as single dose measured after 24 hrs; assay type: organism-based; details: in vivo; how it was run: as §1
Enterococcus faecalis [10] = assay: Antibacterial activity against vancomycin-intermediate Enterococcus faecalis ATCC 29212 assessed as bacterial growth inhibition by measuring fold increase in MIC after14 passages by broth dilution method; assay type: functional, organism-based
Enterococcus faecalis [11] = assay: Antibiofilm activity against Enterococcus faecalis ATCC 29212 assessed as inhibition of biofilm formation at 2 times MIC after 24 hrs by crystal violet staining based assay relative to control
Enterococcus faecalis [12] = assay: Antibiofilm activity against Enterococcus faecalis ATCC 29212 assessed as inhibition of biofilm formation at 0.5 times MIC after 24 hrs by crystal violet staining based assay relative to control
Staphylococcus aureus [13] = assay: Antibacterial activity against methicillin resistant Staphylococcus aureus ATCC 700699 persisters assessed as reduction in viability at 8 times MIC measured within 4 hrs by colony counting method; assay type: functional; details: time hrs <=4
How it was run: (§3)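 Stationary-phase S. aureus from overnight CAMHB culture (35 °C, 200 rpm), washed thrice in PBS, diluted to ~5 × 10^8 CFU/ml. Incubated with antibiotic at 35 °C, 200 rpm. Aliquots taken at set times, washed, serially diluted in PBS, drop-plated (6 × 6) on TSA with 5% sheep blood. Colonies counted after 18–20 h at 35 °C. Triplicates.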

Staphylococcus aureus [14] = assay: Antibacterial activity against methicillin resistant Staphylococcus aureus ATCC 700699 persisters assessed as reduction in viability at 16 times MIC by colony counting method; assay type: functional, organism-based; how it was run: as §3
Enterococcus faecium [15] = assay: Antimicrobial activity against vancomycin-resistant Enterococcus faecium clinical isolate 1091720 by CLSI-based broth microdilution assay; assay type: functional
[16] = Toxicity in CD1 mouse assessed as effect on total protein level at 50 mg/kg, ip administered as single dose measured after 24 hrs; assay type: organism-based; details: in vivo; how it was run: as §1
Staphylococcus aureus [17] = assay: Inhibition of protein synthesis in Staphylococcus aureus ATCC 29213 at 4 times MIC measured by liquid scintillation counter; assay type: functional
Staphylococcus aureus [18] = assay: Inhibition of DNA synthesis in Staphylococcus aureus ATCC 29213 at 0.25 times MIC measured by liquid scintillation counter; assay type: functional
How it was run: (§4)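 Early-exponential cells in CAMHB added to drug (40x stock) in triplicate, with a no-drug control. After 30 min pre-incubation at room temperature, [3H]thymidine 3.0 µCi/tube (DNA) or [3H]uridine 0.5 µCi/tube (RNA) added for 30 min at room temperature. Stopped with cold TCA, precipitate filtered and washed, then scintillation counted.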

[19] = Toxicity in CD1 mouse assessed as effect on globulin level at 50 mg/kg, ip administered as single dose measured after 24 hrs; assay type: organism-based; details: in vivo; how it was run: as §1
Enterococcus faecalis [20] = assay: Antibiofilm activity against Enterococcus faecalis ATCC 29212 assessed as inhibition of biofilm formation at 0.5 times MIC after 24 hrs by crystal violet staining based assay relative to control; assay type: functional; design: scale not given: the % may be the effect or the level left; how it was run: as §2
[21] = Toxicity in CD1 mouse assessed as effect on liver 50 mg/kg, ip administered as single dose measured after 24 hrs by TUNEL assay; assay type: organism-based; details: in vivo
How it was run: (§5)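 Male CD-1 mice, single IP 50 mg/kg in saline; saline control. Acetaminophen 300 mg/kg and cisplatin 20 mg/kg IP as positive controls. At 24 h, liver and kidney paraffin-embedded, 5-µm sections, TUNEL stained with DAPI counterstain, imaged by fluorescence microscopy.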

Staphylococcus aureus [22] = assay: Inhibition of RNA synthesis in Staphylococcus aureus ATCC 29213 at 4 times MIC measured by liquid scintillation counter; assay type: functional; how it was run: as §4
Staphylococcus aureus [23] = assay: Bactericidal activity against Staphylococcus aureus ATCC 33591 assessed as reduction bacterial growth at 4X MIC measured after 4 hrs by time-kill kinetic assay; assay type: functional
How it was run: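 Log-phase culture diluted to ~5 × 10^6 CFU/ml in warm CAMHB, exposed at 4xMIC, 35 °C. 20 µl samples every 2 h, 10-fold dilutions to 10^-5, 6 × 6 drop plating. CFU/ml counted after 18–24 h at 35 °C; triplicate.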

Staphylococcus aureus [24] = assay: Inhibition of lipid synthesis in Staphylococcus aureus ATCC 29213 at 0.25 times MIC measured by liquid scintillation counter; assay type: functional
How it was run: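 Early-exponential cells in CAMHBII with drug in triplicate. Lipids extracted with chloroform/water, centrifuged, organic phase dried, then scintillation counted.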

[25] = Toxicity in CD1 mouse assessed as effect on kidney 50 mg/kg, ip administered as single dose measured after 24 hrs by TUNEL assay; assay type: organism-based; details: in vivo; how it was run: as §5

O=C(O)c1ccc(-n2cc(CNc3cc(F)cc(C(F)(F)F)c3)c(-c3ccc(C(F)(F)F)cc3)n2)cc1
Activity [1]: Non-Toxic
MIC (Enterococcus faecium [2]): 4 µg/mL (≈ 7.64 µM)
MIC (Bacillus subtilis): 0.78 µg/mL (≈ 1.49 µM)
Activity [3]: Non-Toxic
MIC (Staphylococcus aureus [4]): 2 µg/mL (≈ 3.82 µM)
Activity (Enterococcus faecalis [5]): 90%
selectivity ratio [6]: 13
inhibition (INH) (Staphylococcus aureus [7]): 39.5%
Activity [8]: Non-Toxic
Activity [9]: Non-Toxic
Activity (Enterococcus faecalis [10]): inactive
inhibition (INH) (Enterococcus faecalis [11]): 90%
inhibition (Enterococcus faecalis [12]): Active
Activity (Staphylococcus aureus [13]): 3 log10CFU/ml
Activity (Staphylococcus aureus [14]): Active
MIC (Enterococcus faecium [15]): 4 µg/mL (≈ 7.64 µM)
Activity [16]: Non-Toxic
inhibition (Staphylococcus aureus [17]): 100%
inhibition (INH) (Staphylococcus aureus [18]): 44%
Activity [19]: Non-Toxic
Activity (Enterococcus faecalis [20]): 75%
Activity [21]: Non-Toxic
inhibition (INH) (Staphylococcus aureus [22]): 98%
Activity (Staphylococcus aureus [23]): 3 log10CFU/ml
inhibition (INH) (Staphylococcus aureus [24]): 20.7%
Activity [25]: Non-Toxic
